Screening data as filed in PubChem BioAssay.
mABHD4 FP = ABHD4 (mouse) inhibition, primary FP screen; Q8VD66; purified mABHD4, FP-Rh probe fluorescence polarization; inhibition, % at 8.92 µM; 370,000 compounds, 0.54% hits;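 active = inhibition exceeding the mean over every tested compound plus 3 SD, cut at about 30% in these data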;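 also: 0% = plate median of compound wells and 100% = S159A mutant with DMSO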
Target sequence (Q8VD66 whole entry, looked up): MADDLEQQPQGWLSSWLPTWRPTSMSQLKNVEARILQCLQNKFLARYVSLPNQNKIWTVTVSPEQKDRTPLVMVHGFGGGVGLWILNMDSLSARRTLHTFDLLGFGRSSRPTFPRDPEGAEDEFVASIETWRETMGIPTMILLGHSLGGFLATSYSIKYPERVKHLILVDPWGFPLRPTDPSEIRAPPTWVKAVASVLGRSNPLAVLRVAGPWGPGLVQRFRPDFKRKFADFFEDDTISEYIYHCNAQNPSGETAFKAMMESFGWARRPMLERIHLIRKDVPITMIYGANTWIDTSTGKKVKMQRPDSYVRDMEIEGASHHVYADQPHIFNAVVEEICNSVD
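Doses – 8.92 µM, single dose · Material – wild-type mouse ABHD4 protein · Replication – single well per compound (singlicate) · Measure – percent inhibition of probe binding, normalized to plate controls · Schedule – 45 min compound pre-incubation plus 60 min probe step, 25 °C · Detection – fluorescence polarization with parallel and perpendicular emission, 525/598 nm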
PME-1 inh = blocks human protein phosphatase methylesterase 1; recombinant PME-1, FP-Rh probe fluorescence polarization; inhibition, % at 5.9 µM; 320,000 compounds, 0.53% hits; AID 2130;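 active = inhibition above the campaign mean of all compounds plus 3 SD, cut at about 26% in these data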;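 also: competitive labeling of PME-1 active site by serine hydrolase directed probe; 0% = PME-1 with DMSO and 100% = wells lacking PME-1 enzyme; inhibitors block probe labeling so polarization falls and inhibition rises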
Target sequence (Q9Y570 whole entry, looked up): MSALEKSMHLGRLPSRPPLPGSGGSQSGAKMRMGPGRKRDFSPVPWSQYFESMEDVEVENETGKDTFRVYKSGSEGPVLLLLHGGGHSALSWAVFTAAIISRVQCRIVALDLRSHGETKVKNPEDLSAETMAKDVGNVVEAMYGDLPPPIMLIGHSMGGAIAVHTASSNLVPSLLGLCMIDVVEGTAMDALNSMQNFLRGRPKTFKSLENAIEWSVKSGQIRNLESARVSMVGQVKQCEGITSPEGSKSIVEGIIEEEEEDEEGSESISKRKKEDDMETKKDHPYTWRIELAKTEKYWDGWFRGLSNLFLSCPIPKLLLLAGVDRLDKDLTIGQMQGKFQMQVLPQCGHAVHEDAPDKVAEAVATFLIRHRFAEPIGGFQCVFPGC
HTRA1 inhibitor = inhibitors of human serine peptidase HTRA1; recombinant HTRA1, FP-rhodamine activity-based probe, fluorescence polarization; Q92743; 340,000 compounds, 0.5% hits; inhibition, % at 5.96 µM; in the data active = inhibition above about 36%;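 also: 0% = enzyme with DMSO and 100% = wells lacking enzyme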
TCR CD3 inh = blocks the human TCR-CD3 interaction. TAMRA-labeled TCR probe fluorescence, biochemical. inhibition, % at 9.4 µM. 360,000 compounds, 0.37% hits. AID 651800;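 also: recombinant mutant TCR 2C K166C tagged with TAMRA read by polarization; 0% = receptor in buffer alone and 100% = receptor with positive control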
SIAE primary = inhibitors of human sialic acid acetylesterase SIAE; Q9HAT2; SIAE FP-Rh probe binding, fluorescence polarization; inhibition, % at 9.66 µM; 370,000 compounds, 0.69% hits; AID 1053197;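 active = inhibition above a cutoff: mean of compounds within the control limits plus 3 SD of those, cut at about 17% in these data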;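 also: 0% = plate median of compound wells and 100% = probe without SIAE protein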
Fam108B counter = counter-screen for RBBP9 inhibitors: inhibitors of mouse Fam108B. recombinant Fam108B, FP-Rh probe fluorescence polarization. inhibition, % at 9.51 µM. 300,000 compounds, 0.33% hits;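 active = inhibition above the screen mean inhibition plus 3 SD, computed separately per campaign, cut at about 18% in these data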;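 also: inhibitors lower polarization as less probe binds the enzyme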
HTRA1 inh conf = confirmation of human HTRA1 inhibitors; shares compounds with HTRA1 inhibitor; recombinant HTRA1, FP-rhodamine activity-based probe, fluorescence polarization; inhibition, % at 5.96 µM; 1,600 compounds, 66% hits; AID 540248;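 active = mean inhibition over three repeats above a set limit taken from the earlier primary screen, cut at about 37% in these data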;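 also: 0% = HTRA1 with DMSO and 100% = wells lacking HTRA1; inhibitors block probe binding so polarization drops and inhibition rises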
BSA probe FL = counter-screen for TCR-CD3 interaction inhibitors: BSA probe; shares compounds with TCR CD3 inh; TAMRA-labeled BSA probe fluorescence counterscreen; inhibition, % at 9.4 µM; 1,200 compounds, 10% hits; AID 652035; in the data active = inhibition above about 23%;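 also: 0% = buffer low control and 100% = reference high control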
TCR-CD3 conf = confirmation of human TCR-CD3 interaction inhibitors; 1,200 compounds, 48% hits; shares compounds with TCR CD3 inh; AID 652036; inhibition, % at 9.4 µM; TAMRA-labeled TCR probe fluorescence binding assay
mABHD4 conf = confirmation of mouse ABHD4 inhibitors. 1,800 compounds, 55% hits. inhibition, % at 8.92 µM. purified mABHD4, FP-Rh probe fluorescence polarization. shares compounds with mABHD4 FP;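 active = mean inhibition across replicates above the hit cutoff set in the primary screen, cut at about 30% in these data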;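 also: 0% = wild-type ABHD4 with DMSO and 100% = catalytically dead S159A mutant with DMSO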
* marks the source's active call; other numbers are inactive results; . = not tested or not shown; ! = repeats disagree. An excerpt weighted towards active compounds, which were near 1.8% of everything screened. Rule as the data show it, unless noted: active = inhibition above about 19%; inactive = the rest.

SMILES	mABHD4 FP	PME-1 inh	HTRA1 inhibitor	TCR CD3 inh	SIAE primary	Fam108B counter	HTRA1 inh conf	mABHD4 conf	others
Cc1ccc(O)c(N=Cc2cc(Cc3ccccc3)cc([N+](=O)[O-])c2O)c1	34.9*	.	57.9*	5.5	-5.6	.	60.7*	15.6
Oc1cc(CNCc2ccccc2)c(O)cc1CNCc1ccccc1	41.5*	.	57.0*	7.5	12.2	.	52.2*	57.7*
CCc1ccc(/C=C/C(=O)c2cc(Br)ccc(=O)c2O)cc1	37.6*	4.4	67.4*	-6.6	12.6	13.4	66.0*	9.9
COc1ccc(CNS(=O)(=O)c2cc3c(cc2Br)CC(C)N3C(C)=O)cc1 (configuration not stated)	2.4	.	.	.	8.9	.	.	.
CCCCCCCCN1CN2Cc3ccc(C)cc3C2CS1(=O)=O (configuration not stated)	-1.7	.	.	.	-5.3	.	.	.
CC(=O)c1cc(-c2ccccc2)c(=O)n2c1CCC2	3.0	.	.	.	0.3	.	.	.
COC(=O)C1CN(C2CCCC2)CCS(=O)(=O)N1Cc1cn(Cc2ccc(F)cc2)nn1 (configuration not stated)	-1.0	.	.	.	-0.8	.	.	.
CN(C)c1ccc(Cc2cc3c(O)ccc(O)c3cc(Cc3ccc(N(C)C)cc3)c2=O)cc1	83.5*	.	83.7*	42.6*	55.9*	.	72.0*	.	BSA probe FL=16.8;TCR-CD3 conf=37.9*
CC1OC(Nc2cccc3ccccc23)C(O)C(O)C1O (configuration not stated)	35.9*	-0.9	43.1*	-3.1	1.2	9.5	12.1	1.5
COc1cccc(-c2nnc(NC(C)=O)o2)c1	-3.2	-3.2	0.0	3.9	-3.3	-0.7	.	.
O=C(O)C(c1ccccc1)C(O)C1CCCC1 (configuration not stated)	1.4	.	2.8	5.0	2.0	.	.	.
COC(=O)[C@]12C[C@H](CC(=O)N3CCN(C(=O)C4CC4)CC3)C(=O)N(Cc3ccccc3)C1=C[C@H](COCc1ccccc1)O[C@@H]2C	1.7	.	.	.	3.6	.	.	.
c1cc2c3c(cccc3c1)NN=N2	32.8*	.	37.3*	-1.2	7.6	.	33.4	27.1
Oc1ccccc1CNc1cccc2cccnc12	46.6*	3.2	39.5*	-8.4	15.0	8.2	4.6	-10.7
C=CCn1c(SCC(=O)c2ccc(O)c(O)c2)nnc1-c1cccc(OC)c1	25.4	12.3	38.1*	19.6*	1.0	.	66.8*	.	BSA probe FL=-7.3;TCR-CD3 conf=17.3
CN1[C@@H]2CCC[C@H]1CC(NC(=O)c1nn(C)c3ccccc13)C2 (some centres not stated)	3.5	-4.2	0.4	1.6	1.6	-2.0	.	.
O=C(Nc1ccc2c(c1)OCO2)O[C@@H]1CC[C@@]23CCCN2C(=O)CCC[C@H]3C1	3.6	.	.	.	1.6	.	.	.
Cc1ccc(O)c(N=CC2=C(O)c3ccccc3C2=O)c1	34.0*	34.1*	43.6*	11.6	-0.6	16.4	75.8*	46.4*
CCCCCCCCN1C(=O)[C@@H](CC(=O)NCCC(C)C)C[C@@]2(C(=O)OC)C1=C[C@H](COCc1ccccc1)O[C@@H]2C	1.6	.	.	.	-19.6	.	.	.
NC(=S)N=Nc1c(O)cc(O)c2[nH]c(=O)ccc12	33.8*	.	60.9*	29.6*	12.1	.	42.9*	77.2*
COc1ccc(-n2c(Cc3cccs3)nnc2SCC(=O)Nc2cccc3ccccc23)cc1	-11.5	.	.	.	-6.2	.	.	.
Cc1cccc(/C=C/C(=O)c2cc(Br)ccc(=O)c2O)c1	35.7*	4.4	57.1*	0.5	8.6	5.5	59.0*	26.4
Oc1c(Cl)cc(Cl)c2c1NCCC2	38.0*	.	51.5*	5.1	14.4	.	30.1	37.4*
Cc1ccc2c(c1)c1ccc3c(c1n2C)C(=O)C=CC3=O	67.8*	.	40.1*	0.5	-8.6	.	61.6*	84.8*
Nc1cc(Cl)nc(N/N=C/c2ccc([N+](=O)[O-])cc2)n1	4.1	9.1	-4.8	7.1	7.0	0.4	.	.
SMILES	mABHD4 FP	PME-1 inh	HTRA1 inhibitor	TCR CD3 inh	SIAE primary	Fam108B counter	HTRA1 inh conf	mABHD4 conf	others
Cc1cc(C)cc(N=Cc2[nH]c3ccc(Br)c(Cl)c3c2O)c1	13.1	0.1	-3.5	-5.4	-1.2	-2.2	.	.
N#Cc1c(N)sc2c1CCCCCC2	8.0	6.7	8.3	-2.2	13.9	1.6	.	.
C[n+]1c(-c2ccccc2)cc2c(=Cc3ccc([N+](=O)[O-])cc3)c3ccccc3n21	31.2*	.	80.0*	-5.2	4.4	.	24.7	37.9*
O=C(Cc1ccc([N+](=O)[O-])cc1)N1CCN(c2ccc([N+](=O)[O-])cc2)CC1	-0.4	8.1	-5.9	-1.4	-1.4	0.6	.	.
CCN1C/C(=C/c2ccc(OC)c(O)c2)C(=O)/C(=C/c2ccc(OC)c(O)c2)C1	-0.5	2.0	3.1	6.6	-0.4	-4.0	.	.
Cc1ccc(NC(=S)NNC(=O)CSc2nnc(SCc3cccc4ccccc34)s2)cc1	-5.9	.	.	.	-14.6	.	.	.
C=C(C)c1cccc(C(C)(C)NC(=O)NNC(=O)c2ccccc2O)c1	9.4	-1.2	20.4	30.9*	2.2	3.8	.	.	BSA probe FL=-16.6;TCR-CD3 conf=14.7
Cc1cc(SCC(=O)N/N=C/c2ccc(O)c(O)c2)nc2ccccc12	34.6*	7.3	78.5*	25.7*	3.2	2.3	74.0*	31.5*	BSA probe FL=-9.8;TCR-CD3 conf=39.0*
c1ccc(C2OC3c4cccc5cccc(c45)C3N2c2ccccc2)cc1 (configuration not stated)	47.8*	2.3	3.4	25.5*	2.4	-2.0	.	-21.2	BSA probe FL=7.2;TCR-CD3 conf=2.6
O=C(CSc1nc2ccccc2o1)N/N=C/c1ccccc1	7.1	-1.5	16.4	3.5	5.5	-2.6	.	.
O=C(NN=Cc1c(O)ccc2ccccc12)c1ccc2c(c1)OCO2	21.4	.	37.1*	20.5*	8.0	.	16.8	.	BSA probe FL=-17.0;TCR-CD3 conf=22.0*
COc1ccc(-c2cc(=O)oc3c(O)c(O)ccc23)cc1	27.0	-7.9	72.7*	21.5*	-0.8	6.2	85.5*	.	BSA probe FL=-1.6;TCR-CD3 conf=14.4
NC(=O)/C(N=Nc1ccccc1)=N/Nc1ccccc1	14.5	3.5	3.3	-3.1	11.9	5.0	.	.
O=C1c2ccccc2C(=O)c2c(O)c(O)cc(O)c21	73.3*	.	71.7*	25.1*	12.3	.	70.8*	60.8*	BSA probe FL=44.0*;TCR-CD3 conf=33.6*
Cc1nnc(SCC(=O)Nc2cc(C(F)(F)F)ccc2Cl)n1C	-0.3	-1.0	2.5	-5.7	-2.9	2.9	.	.
CCOC(=O)CC[C@H]1CC[C@]2(CCCN(C(=O)C3CCCC3)C2)O1	0.9	.	.	.	-0.5	.	.	.
O=C1c2c(O)ccc(O)c2C(=O)c2c(NCCNCCO)ccc(NCCNCCO)c21	32.9*!	1.9	72.0*	-6.8	11.2	6.1	58.7*	37.4*
